Assay outcomes: PubChem, several laboratories
Shown are actives, neighbours in structure and some others; about 2.8% of the full set was active somewhere.
Bim-Mcl-1 = disrupts Bim peptide binding to human Mcl-1. AID 1009. inhibition, % at 10 µM. Bead-based flow cytometry, Bim peptide-Mcl-1 binding. Q07820. actives 0.1% (n = 190,000); in the data active means inhibition above about 40%;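 further: 0% = no compound tracer wells and 100% = peptide blocker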
Target sequence (Q07820 whole entry, looked up): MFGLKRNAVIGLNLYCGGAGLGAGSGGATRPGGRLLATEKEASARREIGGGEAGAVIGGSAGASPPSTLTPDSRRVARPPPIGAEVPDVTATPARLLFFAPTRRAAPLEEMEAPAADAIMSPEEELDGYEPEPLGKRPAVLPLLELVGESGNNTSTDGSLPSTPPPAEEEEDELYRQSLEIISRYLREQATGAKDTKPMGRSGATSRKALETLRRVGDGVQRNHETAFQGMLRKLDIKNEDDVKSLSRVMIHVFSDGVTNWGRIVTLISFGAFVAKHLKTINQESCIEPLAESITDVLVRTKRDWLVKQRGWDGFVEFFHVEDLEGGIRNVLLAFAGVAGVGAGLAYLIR
Mcl1-Noxa inh = Mcl-1/Noxa interaction inhibition | actives 1.5% (n = 220,000) | inhibition, % at 21.7 µM | Q07820 | AID 1022 | TR-FRET Mcl-1/Noxa peptide binding, 2 h;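 active means compounds that cut the protein-peptide binding signal by more than 50% relative to plate controls in a single-dose test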;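 further: His-tagged Mcl-1 with rhodamine Noxa BH3 peptide and terbium anti-His antibody; 0% = Mcl-1 plus Noxa peptide wells and 100% = peptide-only wells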
Mcl1-Bid inh = Mcl-1/Bid interaction inhibition; TR-FRET Mcl-1/Bid-Dy647 peptide binding, 1536-well; inhibition, % at 21.7 µM; actives 0.97% (n = 220,000);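 active means compounds that cut the binding signal by more than half at the single screening dose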;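 further: His-tagged Mcl-1 with europium anti-His antibody binding Bid BH3 peptide; 0% = Mcl-1 plus peptide wells and 100% = peptide-only wells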
Calb biofilm kill = mixture kills Candida albicans biofilm cells; C. albicans biofilm persisters + clotrimazole, fluorescence viability; primary screen in compound mixtures of four per well; inhibition, % at 7.6 µM; actives 0.02% (n = 120,000);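 active means inhibition above 30.3% in the primary screen of four-compound pools, then above 30% when the compound was retested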;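 further: compounds exposed to preformed 24 h biofilms for 48 h; 0% = untreated biofilm control and 100% = clotrimazole plus chlorhexidine kill blank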
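Incubation: 24 h biofilm formation, then 48 h compound exposure, 37 °C | Material: C. albicans biofilms | Buffer or medium: RPMI/MOPS medium, pH 7.0 | Measured by: 2-h Alamar Blue fluorescence, 535/590 nm excitation/emission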
Calpain2 inh = blocks pig calpain II enzyme activity. inhibition, % at 16 µM. actives 0.37% (n = 220,000). AID 1236. purified calpain II, fluorogenic peptide substrate, 30 min;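 active means inhibition above about 50%, limit read from the data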
Arbovirus anti = arbovirus infection inhibition; arbovirus infection cell-based antiviral screen; inhibition, % at 10 µM; actives 0.37% (n = 200,000); in the data active means inhibition above about 30%
Active calls of the source: *; nt = no result given.

SMILES | Bim-Mcl-1 | Mcl1-Noxa inh | Mcl1-Bid inh | Calb biofilm kill | Calpain2 inh | Arbovirus anti
Cc1cc(C)n(/N=C/c2cc([N+](=O)[O-])ccc2O)c(=O)c1 | 1 | -1 | -5 | 14 | -12 | 5
COC(=O)c1cccc(NC(=O)CCNC(=O)c2ccc([N+](=O)[O-])cc2)c1 | -4 | 24 | 0 | 6 | 6 | 1
COc1ccc(NC(=O)/C=C/c2ccc(Br)o2)cn1 | 2 | 58* | -28 | 10 | -53 | -3
CCCCCCCNC1=CC(=O)CC(c2ccccc2)C1 (stereo not drawn) | 9 | 5 | -35 | 13 | 74* | -28
CC1(c2ccccc2)NC(=O)N(CC(=O)Nc2ccc3c(c2)OCO3)C1=O (stereo not drawn) | -1 | 14 | -9 | nt | -6 | -4
CCN(CC)S(=O)(=O)c1ccc2nnn(O)c2c1 | 0 | 15 | 8 | 3 | -27 | 5
Cc1cccc(N(C)S(=O)(=O)c2ccc3[nH]cc(C(=O)N4CCOCC4)c(=O)c3c2)c1 | -1 | 50 | 51* | nt | -46 | -1
COC(=O)c1cccc(NC(=S)NCc2ccc(Cl)cc2)c1 | -6 | 9 | -17 | nt | 11 | 3
CCC1(O)CC(C(=O)OC)=NN1C(=O)c1ccccc1 (stereo not drawn) | -2 | 64* | -11 | nt | 6 | 6
CCCCC1C(=O)N(c2ccccc2)N(c2ccccc2)C1=O | 5 | 26 | 56* | 16 | -7 | -6
O=C(Nc1ccc2oc(-c3cccnc3)nc2c1)c1ccco1 | 0 | 38 | -17 | nt | -427 | -3
O=c1cc(-c2ccc(O)c(-c3c(O)cc(O)c4c(=O)cc(-c5ccc(O)cc5)oc34)c2)oc2cc(O)cc(O)c12 | 0 | 112* | 22 | 23 | -6 | -7
CCOC(=O)c1c(NC(=O)CSc2ncnc3[nH]ncc23)sc2c1CCC(C)C2 (stereo not drawn) | -1 | -7 | -8 | 6 | -106 | -6
CC(C)c1ccc(S(=O)(=O)/N=C2/C=C(Sc3ncn[nH]3)C(=O)c3ccccc32)cc1 | 27 | 105* | 49 | 6 | 13 | -37
O=[N+]([O-])c1cc(/C=N/O)ccc1N1CCCC1 | 4 | -1 | -2 | 2 | 26 | 0
O=C(Nc1ccc2oc(-c3cccnc3)nc2c1)c1ccc(Br)o1 | 0 | 23 | 52* | nt | -73 | -4
N[C@@H](Cc1ccccc1)c1nnc(SC/C=C/c2ccccc2)o1 | nt | -1 | -21 | 16 | -4 | nt
O=C(CSc1nnc2c3ccccc3c3ccccc3c2n1)Nc1ccccc1 | -3 | 13 | -51 | nt | -223 | -12
CC(C)(C#CC(O)(c1ccccc1)c1ccccc1)N1CCCC1 | 0 | 11 | -9 | -4 | 9 | -6
CCc1c(C(=O)Nc2cc(C)ccc2OC)[nH]c(C)c1C(C)=O | 2 | 6 | 96* | nt | -110 | -1
N#Cc1ccc(-c2ccccc2)nc1SCC(=O)c1cc2ccccc2oc1=O | -3 | 21 | 64* | nt | -217 | 24
COc1ccc2nc(Cl)c(C#N)cc2c1 | 0 | -9 | -6 | -4 | -38 | 5
c1ccn2cc(C34CC5CC(CC(C5)C3)C4)nc2c1 | 1 | -6 | -31 | -1 | -29 | 20
COc1ccc(C(=O)Nc2ccc(C(=O)OCC(=O)c3cccc4ccccc34)cc2)cc1 | 44* | 15 | -7 | 15 | -1 | -4
COc1ccc(-n2ncc3c(NCc4cccs4)ncnc32)cc1 | -1 | 21 | 16 | nt | 8 | -8
SMILES | Bim-Mcl-1 | Mcl1-Noxa inh | Mcl1-Bid inh | Calb biofilm kill | Calpain2 inh | Arbovirus anti
CCOC(CCn1c(SCc2cccc([N+](=O)[O-])c2)nc2ccccc2c1=O)OCC | -7 | 9 | -35 | 16 | 18 | 0
CC(C)Cc1nnc(NC(=O)Cc2cccs2)s1 | 2 | 56* | -54 | 28 | -28 | 1
Cc1ccc(NC(=O)CN2CCc3ccccc3C2)cc1F | nt | 27 | 98* | 20 | -18 | nt
COc1cccc(/C=N/n2c(-c3cc(C)[nH]n3)n[nH]c2=S)c1O | nt | -15 | -86 | 10 | -2 | nt
Oc1ccc(/C=N/N=C(c2ccccc2)c2ccccc2)c(O)c1O | -1 | 101* | 6 | 7 | 11 | -19
CC(C(=O)NCC1CCCCC1)N(C)CC(=O)Nc1ccc(N2CCOCC2)cc1 (stereo not drawn) | 0 | 11 | -20 | 13 | -36 | -6
NC(=O)c1ccccc1N1CCCCC1 | nt | 13 | -16 | 11 | 9 | nt
COc1cccc(Oc2c(C)oc3c(CN4CCCC4)c(O)ccc3c2=O)c1 | nt | -5 | 96* | 27 | -315 | nt
O=C1CC(N2CCN(c3ccc(F)cc3)CC2)C(=O)N1c1ccc2c(c1)OCO2 (stereo not drawn) | 0 | 18 | -36 | 14 | -26 | 1
O=C(c1ccc(Cl)nc1)N1CCN(S(=O)(=O)c2ccccc2)CC1 | nt | -14 | -21 | 18 | -13 | nt
CCn1c2ccccc2c2cc(/C(C)=N/O)ccc21 | -3 | 14 | 5 | nt | -29 | -11
Cc1cc(=O)[nH]c2c(N=Nc3ccc(O)cc3)c(N)nn12 | 21 | 57* | -37 | 1 | 2 | -2
O=c1cc(-c2ccccc2)oc2cc(OCc3ccccc3)cc(O)c12 | 1 | 10 | -15 | 14 | 47 | -5
Cc1ccc(NC(=O)CN2C(=O)N/C(=C/c3cc(C)n(-c4cccc(C(=O)O)c4)c3C)C2=O)cc1 | -1 | 73* | -97 | 5 | -101 | 18
COc1ccccc1-c1ccc(/C=C2/C=C(C)OC2=O)o1 | -2 | 2 | -4 | 19 | -17 | 1
CCCN=C1N/C(=C\c2ccco2)C(=O)N1c1ccccc1 | -1 | 2 | -44 | nt | 12 | 1
CCOc1ccccc1NC(=O)C1CCN(C(=O)c2cccs2)CC1 | 2 | 2 | -1 | 10 | 21 | -3
COc1ccc(/C=C/C(=O)Nc2ccccc2C(=O)O)cc1OC | -1 | 21 | 6 | 5 | 21 | 58*
COC(=O)c1cc(=O)n(Cc2ccc(F)cc2)c(=Nc2ccccc2)s1 | nt | 52* | -21 | 11 | 13 | nt
O=C(O)c1ccc(N/N=C/c2ccc(-c3ccc(Cl)cc3Cl)o2)cc1 | nt | 108* | 48 | 25 | -5 | nt
CCOc1ccccc1N/C(=C(/C(Cl)=C(Cl)Cl)[N+](=O)[O-])n1cncn1 | -3 | 42 | 61* | nt | -32 | 6
Cc1ccc(-c2cc(C(=O)Nc3ccccn3)c3ccccc3n2)o1 | -2 | 82* | 0 | 7 | -153 | -1
CCc1cc(C(N)=S)ccn1 | -1 | 53* | -8 | nt | -1 | 1
CNCc1ccccc1OCC(=O)Nc1ccccc1 | -4 | 7 | -16 | nt | -42 | 2
